Among the data in ChEMBL document CHEMBL1123340, “Synthesis and analgesic evaluation of 4-(2-heptyloxy)-7-[(Z)-(3-hydroxycyclohexyl)]indole: a caveat on indole-phenol bioisosterism” (1986) are Analgesic activity and inhibition in vivo values, retold here.

Type in all cases: functional
Test [1] has as its system Mus musculus. In words: Compound was tested at a dose of 20 mg/kg administered subcutaneously for a pretreatment time of 60 min for analgesic activity using phenylbenzoquinone (PBQ). Conditions: route subcutaneous. The gist of the method:
(§1)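 Mouse phenylbenzoquinone (PBQ) writhing test. Test drug is given sc, ip or iv at the stated pretreatment time before PBQ injection. Mice are placed in individual observation boxes, and total writhes per group are counted over the following 15 min. Vehicle is emulphor/ethanol/saline (1:1:18), diluted from a 1:1 emulphor/ethanol stock, and vehicle-injected controls are run. Result is % inhibition of writhing versus vehicle controls.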

For test [2], the system named is Mus musculus. Put plainly: Compound was tested at a dose of 5 mg/kg administered subcutaneously for a pretreatment time of 60 min for analgesic activity using phenylbenzoquinone (PBQ). Conditions: route subcutaneous. The gist of the method:
as §1

The subject of test [3] is Mus musculus. In words: Inhibition of the Mouse PBQ Writhing at a dose of 5 mg/kg sc after 60 min. Conditions: 1 h, route subcutaneous. The gist of the method: as §1
A general note: Writhing tests count abdominal constrictions after an irritant is injected.

Test [4] deals with Mus musculus. Put plainly: Compound was tested at a dose of 10 mg/kg administered subcutaneously for a pretreatment time of 60 min for analgesic activity using phenylbenzoquinone (PBQ). Conditions: route subcutaneous. The gist of the method: as §1
In test [5] the test system is Mus musculus. Put plainly: Inhibition of the Mouse PBQ Writhing at a dose of 10 mg/kg sc after 60 min. The following applies: 1 h, route subcutaneous. In short, it runs like this: as §1
Test [6] deals with Mus musculus. Put plainly: Inhibition of the Mouse PBQ Writhing at a dose of 20 mg/kg sc after 60 min. The following applies: 1 h, route subcutaneous. In short, it runs like this: as §1
Test [7] concerns Mus musculus. In words: Inhibition of the Mouse PBQ Writhing at a dose of 20 mg/kg ip afer 60 min. Conditions: 1 h, route intraperitoneal. The gist of the method:
as §1

Test [8] has as its system Mus musculus. In words: Compound was tested at a dose of 20 mg/kg administered intraperitoneally for a pretreatment time of 20 min for analgesic activity using phenyl benzoquinone. Conditions: route intraperitoneal. The gist of the method: as §1
The subject of test [9] is Mus musculus. Put plainly: Inhibition of the Mouse PBQ Writhing at a dose of 20 mg/kg sc after 15 min. The following applies: 0.25 h, route subcutaneous. The gist of the method: as §1
Test [10] has as its system Mus musculus. In words: Compound was tested at a dose of 20 mg/kg administered intraperitoneally for a pretreatment time of 60 min. The following applies: route intraperitoneal. The gist of the method:
as §1

Test [11] has as its system Mus musculus. Put plainly: Compound was tested at a dose of 20 mg/kg administered subcutaneously for a pretreatment time of 120 min for analgesic activity using phenylbenzoquinone (PBQ). Conditions: route subcutaneous. In short, it runs like this:
as §1

For test [12], the system named is Mus musculus. Put plainly: Inhibition of the Mouse PBQ Writhing at a dose of 20 mg/kg iv afer 10 min. In short, it runs like this:
as §1

The subject of test [13] is Mus musculus. In words: Compound was tested at a dose of 20 mg/kg administered subcutaneously for a pretreatment time of 15 min for analgesic activity using phenylbenzoquinone (PBQ). Conditions: route subcutaneous. The gist of the method: as §1
For test [14], the system named is Mus musculus. In words: Inhibition of the Mouse PBQ Writhing at a dose of 20 mg/kg sc after 120 min. The following applies: 2 h, route subcutaneous. In short, it runs like this:
as §1

Test [15] relates to Mus musculus. Put plainly: Compound was tested at a dose of 20 mg/kg administered intravenously for a pretreatment time of 10 min. Conditions: route intravenous. In short, it runs like this: as §1
Test [16] relates to Mus musculus. In words: Inhibition of the Mouse PBQ Writhing at a dose of 20 mg/kg ip afer 20 min. Conditions: route intraperitoneal. In short, it runs like this:
as §1

In test [17] the test system is Mus musculus. In words: Inhibition of the Mouse PBQ Writhing at a dose of 20 mg/kg iv afer 30 min. Conditions: 0.5 h. In short, it runs like this:
as §1

Molecules are shown by their SMILES.

Usually inhibition in vivo stands for the change of the read-out against control, counted positive when it falls.

For the compound `CCCCCC(C)Oc1ccc([C@H]2CCC[C@@H](O)C2)c(O)c1` (some centres undefined), the Analgesic activity in the test with Mus musculus [1] is recorded as 2.9; with Mus musculus [2], 23.8; in the test on Mus musculus [4] it was 15.3. In addition, the inhibition in vivo at 5 mg/kg with Mus musculus [3] is 29.2%. Moreover, the inhibition in vivo at 10 mg/kg in the test with Mus musculus [5] was determined as 54.5%. In the test with Mus musculus [6], this compound yielded an inhibition in vivo at 20 mg/kg of 91.4%.

On to `CCCCCC(C)Oc1ccc([C@H]2CCC[C@@H](O)C2)c2[nH]ccc12` (some centres undefined), for which the inhibition in vivo at 20 mg/kg turned out to be 0% in the test with Mus musculus [7]; 21.6% with Mus musculus [9]; 20.3% in the test on Mus musculus [12]; 0% in the test with Mus musculus [14]; 10% with Mus musculus [16]; 0% in the test with Mus musculus [17]. Besides, the inhibition in vivo at 20 mg/kg in the test on Mus musculus [6] is 0%. The Analgesic activity is 24.4 with Mus musculus [8]; 29.2 with Mus musculus [10]; 27.2 with Mus musculus [1]; 32.4 in the test on Mus musculus [11]; 16.7 with Mus musculus [13]; 24.8 in the test on Mus musculus [15].
